Test results: ChEMBL document CHEMBL1777807, “3-Substituted 3-(4-aryloxyaryl)-propanoic acids as GPR40 agonists” (Bioorg Med Chem Lett, 2011)

Columns and labels:
[1] = biological target: T1, Free fatty acid receptor 1 (Homo sapiens, UniProt O14842); test: Agonist activity at human GPR40 expressed in CHO cells assessed as intracellular calcium mobilization by FLIPR assay; format: functional, cell-based
Summary of the method: (§1)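 Intracellular calcium flux read on a fluorometric imaging plate reader, giving EC50 (nM). Each reported value is the mean of at least 3 experiments, with standard deviations below 75% of the average.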

[2] = biological target: Free fatty acid receptor 1 (Mus musculus, UniProt Q76JU9); test: Agonist activity at mouse GPR40 expressed in CHO cells assessed as intracellular calcium mobilization by FLIPR assay; format: functional, cell-based; summary of the method: as §1
[3] = biological target: T1, Free fatty acid receptor 1; test: Inhibition of human GPR40 expressed in CHO cells by SPA based binding assay; format: cell-based
Summary of the method: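 Scintillation proximity binding assay using receptor isolated from CHO cells overexpressing human GPR40, giving IC50 (nM). Each value is the mean of at least 3 experiments, with standard deviations below 75% of the average.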

[4] = biological target: T1, Free fatty acid receptor 1; test: Agonist activity at human GPR40 expressed in HEK293 cells assessed as [3H]IP3 production in presence of 10% human serum; format: functional, cell-based
Summary of the method: (§2)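 IP3 production was measured in human cells as EC50 (nM). One condition included 10% human serum and the other 0.4% serum albumin, to reflect plasma protein binding.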

[5] = biological target: T1, Free fatty acid receptor 1; test: Agonist activity at human GPR40 expressed in HEK293 cells assessed as [3H]IP3 production in presence of 0.4% serum albumin; format: functional, cell-based; summary of the method: as §2
Cytochrome P450 2C9 = Cytochrome P450 2C9 (Homo sapiens, UniProt P11712); test: Inhibition of CYP2C9; format: ADME
Cytochrome P450 2D6 = Cytochrome P450 2D6 (Homo sapiens, UniProt P10635); test: Inhibition of CYP2D6; format: ADME
Cytochrome P450 3A4 = Cytochrome P450 3A4 (Homo sapiens, UniProt P08684); test: Inhibition of CYP3A4; format: ADME
[6] = biological target: Voltage-gated inwardly rectifying potassium channel KCNH2 (Homo sapiens, UniProt Q12809); test: Inhibition of human ERG
[7] = biological target: Voltage-dependent L-type calcium channel subunit alpha-1C (Homo sapiens, UniProt Q13936); test: Inhibition of Cav1.2 calcium channel
[8] = Plasma clearance in mouse; format: ADME, organism-based
[9] = Volume of distribution in mouse; format: ADME, organism-based; settings: in vivo
[10] = Half life in mouse; format: ADME, organism-based; settings: in vivo
[11] = Oral bioavailability in mouse; format: ADME, organism-based; settings: in vivo
[12] = Cmax in mouse; format: ADME, organism-based; settings: in vivo
[13] = Tmax in mouse; format: ADME, organism-based; settings: in vivo
Mus musculus = test: Inhibition of glucose AUC in dextrose-treated lean mouse blood at 10 mg/kg, po treated 1 hr prior to dextrose challenge by intraperitoneal glucose tolerance test; format: functional

Voltage-dependent L-type calcium channel subunit alpha-1C, sequence (Q13936 whole entry): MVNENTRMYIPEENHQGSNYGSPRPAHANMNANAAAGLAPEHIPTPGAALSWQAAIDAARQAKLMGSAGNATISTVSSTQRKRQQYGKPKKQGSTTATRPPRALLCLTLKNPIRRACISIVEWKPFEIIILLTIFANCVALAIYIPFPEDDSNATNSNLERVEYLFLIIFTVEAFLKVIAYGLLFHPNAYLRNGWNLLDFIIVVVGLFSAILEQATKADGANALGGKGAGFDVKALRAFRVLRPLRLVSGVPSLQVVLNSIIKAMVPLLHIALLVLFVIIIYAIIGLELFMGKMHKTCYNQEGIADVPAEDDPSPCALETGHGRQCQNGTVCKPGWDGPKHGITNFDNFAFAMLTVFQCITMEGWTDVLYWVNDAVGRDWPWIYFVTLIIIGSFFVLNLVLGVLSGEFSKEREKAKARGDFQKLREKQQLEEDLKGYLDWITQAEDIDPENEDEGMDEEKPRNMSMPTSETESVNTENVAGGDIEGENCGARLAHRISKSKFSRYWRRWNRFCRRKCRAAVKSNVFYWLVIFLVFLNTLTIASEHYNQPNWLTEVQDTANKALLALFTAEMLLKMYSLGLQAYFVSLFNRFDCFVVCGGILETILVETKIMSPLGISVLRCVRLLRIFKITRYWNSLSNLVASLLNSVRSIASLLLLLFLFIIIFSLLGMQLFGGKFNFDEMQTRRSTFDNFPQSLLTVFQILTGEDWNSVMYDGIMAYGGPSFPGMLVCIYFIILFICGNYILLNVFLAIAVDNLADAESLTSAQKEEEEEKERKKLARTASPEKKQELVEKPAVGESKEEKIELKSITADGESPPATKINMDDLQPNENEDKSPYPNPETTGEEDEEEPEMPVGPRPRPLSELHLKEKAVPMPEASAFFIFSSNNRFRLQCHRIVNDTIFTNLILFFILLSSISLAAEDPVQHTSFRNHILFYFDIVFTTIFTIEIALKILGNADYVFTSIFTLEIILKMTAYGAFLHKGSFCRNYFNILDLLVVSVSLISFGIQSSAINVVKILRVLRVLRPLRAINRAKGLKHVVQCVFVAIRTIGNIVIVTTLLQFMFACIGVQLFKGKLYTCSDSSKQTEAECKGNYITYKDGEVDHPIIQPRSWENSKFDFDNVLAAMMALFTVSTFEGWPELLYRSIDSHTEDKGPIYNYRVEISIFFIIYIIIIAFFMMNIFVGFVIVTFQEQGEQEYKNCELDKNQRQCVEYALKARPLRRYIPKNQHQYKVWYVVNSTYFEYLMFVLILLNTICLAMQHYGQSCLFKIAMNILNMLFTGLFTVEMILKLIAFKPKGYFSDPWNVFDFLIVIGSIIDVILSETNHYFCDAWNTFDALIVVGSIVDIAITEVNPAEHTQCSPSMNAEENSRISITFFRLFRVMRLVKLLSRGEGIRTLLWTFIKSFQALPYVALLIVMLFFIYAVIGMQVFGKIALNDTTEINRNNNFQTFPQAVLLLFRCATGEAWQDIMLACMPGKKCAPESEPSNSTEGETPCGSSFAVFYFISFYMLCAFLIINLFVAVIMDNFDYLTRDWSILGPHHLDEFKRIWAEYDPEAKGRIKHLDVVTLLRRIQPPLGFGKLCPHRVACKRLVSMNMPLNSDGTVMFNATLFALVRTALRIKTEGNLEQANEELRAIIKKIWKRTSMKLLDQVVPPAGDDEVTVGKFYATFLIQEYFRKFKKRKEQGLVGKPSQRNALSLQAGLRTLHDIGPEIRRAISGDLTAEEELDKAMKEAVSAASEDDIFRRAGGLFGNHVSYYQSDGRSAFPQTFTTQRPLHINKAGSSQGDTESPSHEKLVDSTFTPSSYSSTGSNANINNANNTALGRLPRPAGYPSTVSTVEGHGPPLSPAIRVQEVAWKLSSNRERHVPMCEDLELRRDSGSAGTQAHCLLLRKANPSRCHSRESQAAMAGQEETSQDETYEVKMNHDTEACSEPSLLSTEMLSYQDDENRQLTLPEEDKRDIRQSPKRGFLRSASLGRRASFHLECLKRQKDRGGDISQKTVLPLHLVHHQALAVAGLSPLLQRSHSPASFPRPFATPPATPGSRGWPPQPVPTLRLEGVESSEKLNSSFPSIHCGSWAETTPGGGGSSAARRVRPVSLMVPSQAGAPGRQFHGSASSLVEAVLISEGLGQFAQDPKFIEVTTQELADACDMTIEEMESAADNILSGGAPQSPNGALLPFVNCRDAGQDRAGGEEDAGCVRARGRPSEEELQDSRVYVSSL
Free fatty acid receptor 1 (Mus musculus, UniProt Q76JU9), sequence (Q76JU9 whole entry): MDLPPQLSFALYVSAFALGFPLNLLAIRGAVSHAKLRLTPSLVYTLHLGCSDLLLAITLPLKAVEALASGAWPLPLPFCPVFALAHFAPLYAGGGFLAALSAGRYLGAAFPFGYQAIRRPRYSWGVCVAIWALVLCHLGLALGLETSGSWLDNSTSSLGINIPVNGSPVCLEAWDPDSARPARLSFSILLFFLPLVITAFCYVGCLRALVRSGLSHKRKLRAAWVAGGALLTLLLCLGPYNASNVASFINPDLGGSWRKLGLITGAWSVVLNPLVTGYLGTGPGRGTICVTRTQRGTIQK
Cytochrome P450 3A4, sequence (P08684 whole entry): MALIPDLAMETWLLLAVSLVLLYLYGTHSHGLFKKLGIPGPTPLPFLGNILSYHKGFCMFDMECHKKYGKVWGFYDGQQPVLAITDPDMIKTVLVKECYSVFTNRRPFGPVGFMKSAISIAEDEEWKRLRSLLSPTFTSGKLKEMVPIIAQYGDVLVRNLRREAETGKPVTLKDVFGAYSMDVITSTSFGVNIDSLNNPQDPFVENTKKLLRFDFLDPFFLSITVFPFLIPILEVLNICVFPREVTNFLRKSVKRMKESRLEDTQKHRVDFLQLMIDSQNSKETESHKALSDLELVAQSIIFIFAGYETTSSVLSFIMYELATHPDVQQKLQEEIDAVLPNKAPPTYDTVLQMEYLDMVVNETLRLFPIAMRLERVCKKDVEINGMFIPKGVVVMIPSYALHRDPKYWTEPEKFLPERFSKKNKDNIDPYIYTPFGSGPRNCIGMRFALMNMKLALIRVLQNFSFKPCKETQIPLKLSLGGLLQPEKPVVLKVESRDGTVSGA
T1 sequence (O14842 whole entry): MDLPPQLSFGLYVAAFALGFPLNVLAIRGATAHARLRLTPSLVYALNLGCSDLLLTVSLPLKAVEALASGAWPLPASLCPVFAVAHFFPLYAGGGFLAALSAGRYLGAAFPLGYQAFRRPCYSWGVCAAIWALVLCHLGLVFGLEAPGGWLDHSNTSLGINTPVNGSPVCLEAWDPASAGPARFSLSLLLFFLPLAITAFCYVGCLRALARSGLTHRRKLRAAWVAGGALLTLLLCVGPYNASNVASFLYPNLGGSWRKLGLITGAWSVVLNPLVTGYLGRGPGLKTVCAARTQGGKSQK
Cytochrome P450 2C9, sequence (P11712 whole entry): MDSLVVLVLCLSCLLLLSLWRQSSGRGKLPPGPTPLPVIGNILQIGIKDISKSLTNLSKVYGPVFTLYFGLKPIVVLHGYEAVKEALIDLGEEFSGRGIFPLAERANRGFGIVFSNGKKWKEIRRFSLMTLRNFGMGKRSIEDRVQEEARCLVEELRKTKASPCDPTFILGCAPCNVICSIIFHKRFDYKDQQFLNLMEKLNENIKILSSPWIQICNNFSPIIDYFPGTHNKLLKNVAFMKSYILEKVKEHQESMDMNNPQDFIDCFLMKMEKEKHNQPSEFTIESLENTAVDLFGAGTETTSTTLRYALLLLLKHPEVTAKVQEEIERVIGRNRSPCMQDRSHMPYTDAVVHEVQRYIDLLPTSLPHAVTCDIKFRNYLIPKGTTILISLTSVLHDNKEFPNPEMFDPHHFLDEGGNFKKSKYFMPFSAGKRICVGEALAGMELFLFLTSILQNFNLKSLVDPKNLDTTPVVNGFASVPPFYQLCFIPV
Cytochrome P450 2D6, sequence (P10635 whole entry): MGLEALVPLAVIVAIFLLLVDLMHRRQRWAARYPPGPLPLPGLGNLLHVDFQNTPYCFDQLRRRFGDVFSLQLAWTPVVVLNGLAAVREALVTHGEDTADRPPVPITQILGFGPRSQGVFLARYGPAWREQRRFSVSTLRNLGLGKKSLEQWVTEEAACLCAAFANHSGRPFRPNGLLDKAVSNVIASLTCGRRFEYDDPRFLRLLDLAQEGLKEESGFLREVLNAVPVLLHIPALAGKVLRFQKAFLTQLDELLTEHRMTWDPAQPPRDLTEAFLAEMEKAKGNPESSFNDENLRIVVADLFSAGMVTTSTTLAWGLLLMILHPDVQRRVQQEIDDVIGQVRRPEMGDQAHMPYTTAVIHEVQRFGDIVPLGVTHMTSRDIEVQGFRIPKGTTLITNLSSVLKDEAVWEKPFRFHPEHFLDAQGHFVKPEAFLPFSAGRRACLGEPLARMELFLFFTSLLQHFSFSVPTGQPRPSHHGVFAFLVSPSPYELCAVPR

EC50 [1]	EC50 [2]	IC50 [3]	SMILES	further results
1.36 µM	–	–	O=C(O)CCc1ccc(Oc2ccc(Cl)cc2Cl)cc1	–
0.686 µM	–	–	O=C(O)CCc1ccc(Oc2ccc(C(F)(F)F)cc2Cl)cc1	–
0.97 µM	–	–	O=C(O)C(Cc1ccc(Oc2ccc(C(F)(F)F)cc2Cl)cc1)C(=O)O	–
0.474 µM	–	–	O=C1NC(=O)C(Cc2ccc(Oc3ccc(F)cc3)cc2)S1 (stereo unspecified)	–
0.031 µM	0.047 µM	0.042 µM	CC#CC(CC(=O)O)c1ccc(O[C@@H]2CCc3ccccc32)cc1 (mixture of isomers)	–
0.051 µM	0.1 µM	0.023 µM	CC#CC(CC(=O)O)c1ccc(OC2CCCc3nc(-c4ccc(C)cc4)sc32)cc1 (mixture of isomers)	–
0.113 µM	0.104 µM	0.049 µM	CC#CC(CC(=O)O)c1ccc(Oc2ccc(C(F)(F)F)cc2OC(F)F)cc1F (racemic)	EC50 [4]: 0.306 µM; EC50 [5]: 0.349 µM; IC50 (Cytochrome P450 2C9): 28 µM; IC50 (Cytochrome P450 2D6): > 50 µM; IC50 (Cytochrome P450 3A4): > 50 µM; IC50 [6]: 25 µM; IC50 [7]: 25.6 µM
2.48 µM	–	–	CC(CC(=O)O)c1ccc(Oc2ccc(Cl)cc2Cl)cc1 (racemic)	–
0.094 µM	0.127 µM	0.04 µM	CC#CC(CC(=O)O)c1ccc(Oc2ccc(C(F)(F)F)cc2C)cc1 (racemic)	–
0.071 µM	0.077 µM	0.012 µM	CC#CC(CC(=O)O)c1ccc(Oc2ccc(C(F)(F)F)cc2OC(F)F)cc1 (racemic)	EC50 [4]: 0.436 µM; EC50 [5]: 0.455 µM; clearance [8]: 0.49 mL/min/kg; Vd [9]: 0.31 L/kg; half-life [10]: 7.8 h; bioavailability [11]: 112%; Cmax [12]: 12 µM; Tmax [13]: 4 h; inhibition in vivo at 10 mg/kg (Mus musculus): 66%; IC50 (Cytochrome P450 2C9): > 50 µM; IC50 (Cytochrome P450 2D6): > 50 µM; IC50 (Cytochrome P450 3A4): > 50 µM; IC50 [6]: > 60 µM; IC50 [7]: > 30 µM
0.042 µM	0.048 µM	0.023 µM	CC#CC(CC(=O)O)c1ccc(Oc2ccc(C#N)cc2Cl)cc1 (racemic)	EC50 [4]: 0.519 µM; EC50 [5]: 0.597 µM
0.085 µM	0.088 µM	0.036 µM	CC#CC(CC(=O)O)c1ccc(Oc2ccc(C#N)cc2Br)cc1 (racemic)	–
0.053 µM	0.093 µM	0.013 µM	CC#CC(CC(=O)O)c1ccc(Oc2ccc(C#N)c3ccccc23)cc1 (racemic)	EC50 [4]: 0.172 µM; EC50 [5]: 0.247 µM
1.4 µM	1.25 µM	0.211 µM	CC#CC(CC(=O)O)c1ccc(Oc2ccc(C(F)(F)F)c3ccccc23)cc1 (racemic)	–
0.108 µM	0.095 µM	0.03 µM	CC#CC(CC(=O)O)c1ccc(Oc2ncc(C(F)(F)F)cc2Cl)cc1 (racemic)	EC50 [4]: 0.409 µM
1.57 µM	1.48 µM	0.433 µM	CC#CC(CC(=O)O)c1ccc(Oc2ncc(Br)cn2)cc1 (racemic)	–
1.58 µM	0.985 µM	2.49 µM	CC#CC(CC(=O)O)c1ccc(Oc2nccnc2C#N)cc1 (racemic)	–
0.394 µM	0.149 µM	0.342 µM	CC#CC(CC(=O)O)c1ccc(Oc2nccc3ccccc23)cc1 (racemic)	–
0.954 µM	3.71 µM	4.4 µM	CC#CC(c1ccc(OCc2ccccc2)cc1)C1OC(=O)NC1=O (racemic)	–
0.114 µM	0.124 µM	0.312 µM	CC#CC(CC(=O)O)c1ccc(OC2CCCC2)cc1 (racemic)	–
2.82 µM	0.871 µM	3.44 µM	CC#C[C@]1(c2ccc(Oc3ccc(C(F)(F)F)cc3Cl)cc2)C[C@@H]1C(=O)O (racemic)	–
24.5 µM	> 40 µM	> 10 µM	CC#C[C@]1(c2ccc(Oc3ccc(C(F)(F)F)cc3Cl)cc2)C[C@H]1C(=O)O (racemic)	–
0.124 µM	0.266 µM	0.019 µM	CC#CC(c1ccc(Oc2ccc(C(F)(F)F)cc2OC(F)F)cc1)C1OC(=O)NC1=O (racemic)	EC50 [4]: 0.224 µM; EC50 [5]: 0.249 µM
7.58 µM	7.06 µM	2.41 µM	CC#C[C@H](c1ccc(Oc2ccc(C(F)(F)F)cc2OC(F)F)cc1)[C@H]1OC(=O)NC1=O (racemic)	–
0.13 µM	0.136 µM	0.151 µM	CC#C[C@@H](c1ccc(Oc2ccc(C(F)(F)F)cc2OC(F)F)cc1)[C@H]1OC(=O)NC1=O (racemic)	clearance [8]: 0.85 mL/min/kg; Vd [9]: 0.47 L/kg; half-life [10]: 7 h; bioavailability [11]: 93%; Cmax [12]: 5.5 µM; Tmax [13]: 4.7 h; IC50 (Cytochrome P450 3A4): > 50 µM; IC50 [7]: 5.1 µM
